Measured values: ChEMBL document CHEMBL1126849, “Synthesis of A-ring fluorinated derivatives of (17 alpha,20E/Z)-[125I]iodovinylestradiols: effect on receptor binding and receptor-mediated target tissue uptake” (J Med Chem, 1993)

Legend:
Rattus norvegicus [1] = test: Biodistribution in lungs of immature female rat after 3 hour administration of 3 micro Ci (111 kBq) in the absence of 60 microg estradiol; format: ADME, organism-based, Lung; settings: in vivo
Summary of the method: (§1)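 Immature female Long Evans rats (21–24 days, 45–70 g), three to five per group, given 125I-labeled steroid (3 μCi, 111 kBq) by lateral tail vein without anesthesia. Vehicle: ethanol diluted in saline with 1% Tween-80, final ethanol 9%, 0.22 μm filtered. +E2 groups received 60 μg unlabeled estradiol co-injected. Killed under ether at set times; tissues KCl-washed, blotted, weighed, gamma counted; %ID/g, mean with SE.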

Rattus norvegicus [2] = test: Biodistribution in muscle of immature female rat after 1 hr administration of 3 micro Ci (111 kBq) in the absence of 60 microg estradiol; format: ADME, organism-based, Muscle tissue; settings: in vivo; summary of the method: as §1
Rattus norvegicus [3] = test: Biodistribution in fat of immature female rat after 1 hr administration of 3 micro Ci (111 kBq) in the absence of 60 microg estradiol; format: ADME, organism-based, Adipose tissue; settings: in vivo
Summary of the method: (§2)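 Immature female Long Evans rats (21–24 days, 45–70 g), unanesthetized in retention cages, given 3 µCi (111 kBq) 125I-labeled steroid i.v. via lateral tail vein. Vehicle was ethanol diluted in saline containing 1% Tween-80, giving 9% ethanol final. The blocking group received 60 µg unlabeled estradiol co-injected. Rats were killed under ether by axillary bleeding, and tissues were KCl-washed and gamma-counted. Data are %ID/g, mean ± SE, n=3–5.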

Rattus norvegicus [4] = test: Biodistribution in liver of immature female rat after 3 hour administration of 3 micro Ci (111 kBq) in the absence of 60 microg estradiol; format: ADME, organism-based; settings: in vivo; summary of the method: as §2
Rattus norvegicus [5] = test: Biodistribution in uterus of immature female rat after 3 hour administration of 3 micro Ci (111 kBq) in the absence of 60 microg estradiol; format: ADME, organism-based; settings: in vivo
Summary of the method: (§3)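 Immature female Long Evans rats (21–24 days, 45–70 g), 3–5 per group, unanesthetized in retention cages, given 3 μCi (111 kBq) 125I-labeled steroid by lateral tail vein. Vehicle: ethanol diluted with saline containing 1% Tween-80, final ethanol 9%. +E2 group co-injected 60 μg unlabeled estradiol (1 h only). Killed under ether; tissues KCl-washed, weighed, gamma-counted. Output: %ID/g (mean, SE) and uterus to blood or nontarget (muscle, spleen, lungs) ratios.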

Rattus norvegicus [6] = test: Biodistribution in thyroid of immature female rat after 1 hr administration of 3 micro Ci (111 kBq) in the presence of (+E2); format: ADME, organism-based, Thyroid gland; settings: in vivo; summary of the method: as §1
[7] = target: Estrogen receptor (Mus musculus) (UniProt O08537+P19785); test: Relative binding affinity (RBA) against murine cytoplasmic estrogen receptor incubated at 0-4 degree Celsius for 18 hours; format: protein assay
Chain of Estrogen receptor (Mus musculus) (O08537 whole entry, looked up): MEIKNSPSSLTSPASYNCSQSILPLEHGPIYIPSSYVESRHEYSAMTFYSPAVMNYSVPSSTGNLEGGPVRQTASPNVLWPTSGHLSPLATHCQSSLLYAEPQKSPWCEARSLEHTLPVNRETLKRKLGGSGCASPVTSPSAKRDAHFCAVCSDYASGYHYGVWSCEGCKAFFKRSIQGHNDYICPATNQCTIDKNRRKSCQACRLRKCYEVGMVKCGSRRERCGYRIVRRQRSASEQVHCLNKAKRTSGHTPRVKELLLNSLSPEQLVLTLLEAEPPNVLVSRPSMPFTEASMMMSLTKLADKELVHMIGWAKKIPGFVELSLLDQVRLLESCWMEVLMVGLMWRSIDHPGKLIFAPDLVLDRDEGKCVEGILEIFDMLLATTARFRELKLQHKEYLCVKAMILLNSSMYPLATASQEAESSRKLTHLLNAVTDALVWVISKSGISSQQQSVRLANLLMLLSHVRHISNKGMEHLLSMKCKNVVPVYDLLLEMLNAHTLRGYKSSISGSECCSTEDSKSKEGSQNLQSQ
Chain of Estrogen receptor (Mus musculus) (P19785 whole entry, looked up): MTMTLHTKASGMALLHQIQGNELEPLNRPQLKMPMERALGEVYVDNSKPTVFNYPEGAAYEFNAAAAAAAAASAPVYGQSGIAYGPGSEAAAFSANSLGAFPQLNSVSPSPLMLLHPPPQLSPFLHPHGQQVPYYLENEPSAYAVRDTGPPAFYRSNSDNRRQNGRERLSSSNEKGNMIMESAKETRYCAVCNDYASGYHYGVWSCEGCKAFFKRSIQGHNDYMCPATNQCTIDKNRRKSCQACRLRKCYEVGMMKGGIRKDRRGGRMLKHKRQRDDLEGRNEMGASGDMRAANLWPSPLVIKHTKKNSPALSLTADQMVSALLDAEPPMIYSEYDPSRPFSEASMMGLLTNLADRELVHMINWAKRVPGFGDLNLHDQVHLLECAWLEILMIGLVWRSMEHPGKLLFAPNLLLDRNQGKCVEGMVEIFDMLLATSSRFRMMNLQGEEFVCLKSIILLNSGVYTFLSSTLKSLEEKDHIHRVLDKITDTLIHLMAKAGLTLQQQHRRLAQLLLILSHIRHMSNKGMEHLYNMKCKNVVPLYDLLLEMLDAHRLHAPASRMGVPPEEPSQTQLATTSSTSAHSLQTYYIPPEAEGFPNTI
Summary of the method: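 Competitive binding on murine uterine cytoplasmic extract with 20 nM [3H]estradiol and competitor steroids at 2 nM–20 μM, incubated 18 h at 0–4 °C. RBA = 100 × ratio of […] concentration giving 50% competition for specific binding. Mean of three experiments with SD.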

Rattus norvegicus [8] = test: Biodistribution in thyroid of immature female rat after 1 hr administration of 3 micro Ci (111 kBq) in the absence of 60 microg estradiol; format: ADME, organism-based, Thyroid gland; settings: in vivo; summary of the method: as §1
Rattus norvegicus [9] = test: Biodistribution in uterus / blood of immature female rat after 5 hour administration of 3 micro Ci (111 kBq) in the absence of 60 microg estradiol; format: ADME, organism-based; settings: in vivo
Summary of the method: (§4)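 Same in vivo procedure: immature female Long Evans rats (21–24 days), three to five per group, 3 μCi (111 kBq) tracer i.v. via tail vein in 9% ethanol/saline/1% Tween-80, ± 60 μg estradiol co-injected at 1 h. Uterus %ID/g (gamma counting) divided by blood, or by nontarget organ (muscle, spleen, lungs), %ID/g to give ratios.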

Rattus norvegicus [10] = test: Biodistribution in fat of immature female rat after 5 hour administration of 3 micro Ci (111 kBq) in the absence of 60 microg estradiol; format: ADME, organism-based, Adipose tissue; settings: in vivo; summary of the method: as §2
Rattus norvegicus [11] = test: Biodistribution in kidney of immature female rat after 1 hr administration of 3 micro Ci (111 kBq) in the presence of (+E2); format: ADME, organism-based; settings: in vivo; summary of the method: as §2
Rattus norvegicus [12] = test: Biodistribution in spleen of immature female rat after 1 hr administration of 3 micro Ci (111 kBq) in the absence of 60 microg estradiol; format: ADME, organism-based; settings: in vivo; summary of the method: as §1
Rattus norvegicus [13] = test: Biodistribution in lungs of immature female rat after 12 hour administration of 3 micro Ci (111 kBq) in the absence of 60 microg estradiol; format: ADME, organism-based, Lung; settings: in vivo; summary of the method: as §1
Rattus norvegicus [14] = test: Biodistribution in fat of immature female rat after 3 hour administration of 3 micro Ci (111 kBq) in the absence of 60 microg estradiol; format: ADME, organism-based, Adipose tissue; settings: in vivo; summary of the method: as §2
Rattus norvegicus [15] = test: Biodistribution in uterus of immature female rat after 1 hr administration of 3 micro Ci (111 kBq) in the absence of 60 microg estradiol; format: ADME, organism-based; settings: in vivo; summary of the method: as §3
Rattus norvegicus [16] = test: Biodistribution in uterus of immature female rat after 5 hour administration of 3 micro Ci (111 kBq) in the absence of 60 microg estradiol; format: ADME, organism-based; settings: in vivo; summary of the method: as §3
Rattus norvegicus [17] = test: Biodistribution in lungs of immature female rat after 1 hr administration of 3 micro Ci (111 kBq) in the absence of 60 microg estradiol; format: ADME, organism-based, Lung; settings: in vivo; summary of the method: as §2
Rattus norvegicus [18] = test: Biodistribution in muscle of immature female rat after 12 hour administration of 3 micro Ci (111 kBq) in the absence of 60 microg estradiol; format: ADME, organism-based, Muscle tissue; settings: in vivo; summary of the method: as §1
Rattus norvegicus [19] = test: Biodistribution in liver of immature female rat after 1 hr administration of 3 micro Ci (111 kBq) in the absence of 60 microg estradiol; format: ADME, organism-based; settings: in vivo; summary of the method: as §2
Rattus norvegicus [20] = test: Biodistribution in kidney of immature female rat after 12 hour administration of 3 micro Ci (111 kBq) in the absence of 60 microg estradiol; format: ADME, organism-based; settings: in vivo; summary of the method: as §2
Rattus norvegicus [21] = test: Biodistribution in lungs of immature female rat after 1 hr administration of 3 micro Ci (111 kBq) in the presence of (+E2); format: ADME, organism-based, Lung; settings: in vivo; summary of the method: as §2
Rattus norvegicus [22] = test: Biodistribution in muscle of immature female rat after 3 hour administration of 3 micro Ci (111 kBq) in the absence of 60 microg estradiol; format: ADME, organism-based, Muscle tissue; settings: in vivo; summary of the method: as §1
Rattus norvegicus [23] = test: Biodistribution in kidney of immature female rat after 3 hour administration of 3 micro Ci (111 kBq) in the absence of 60 microg estradiol; format: ADME, organism-based; settings: in vivo; summary of the method: as §2
Rattus norvegicus [24] = test: Biodistribution in muscle of immature female rat after 1 hr administration of 3 micro Ci (111 kBq) in the presence of (+E2); format: ADME, organism-based, Muscle tissue; settings: in vivo; summary of the method: as §1
Rattus norvegicus [25] = test: Biodistribution in blood of immature female rat after 3 hour administration of 3 micro Ci (111 kBq) in the absence of 60 microg estradiol; format: ADME, organism-based; settings: in vivo; summary of the method: as §2
Rattus norvegicus [26] = test: Biodistribution in uterus / blood of immature female rat after 3 hour administration of 3 micro Ci (111 kBq) in the absence of 60 microg estradiol; format: ADME, organism-based; settings: in vivo; summary of the method: as §4
Rattus norvegicus [27] = test: Biodistribution in uterus / spleen, muscle, lungs of immature female rat after 1 hr administration of 3 micro Ci (111 kBq) in the absence of 60 microg estradiol; format: ADME, organism-based; settings: in vivo; summary of the method: as §4
Rattus norvegicus [28] = test: Biodistribution in uterus / blood of immature female rat after 1 hr administration of 3 micro Ci (111 kBq) in the absence of 60 microg estradiol; format: ADME, organism-based; settings: in vivo; summary of the method: as §4
Rattus norvegicus [29] = test: Biodistribution in blood of immature female rat after 1 hr administration of 3 micro Ci (111 kBq) in the absence of 60 microg estradiol; format: ADME, organism-based; settings: in vivo; summary of the method: as §2
Rattus norvegicus [30] = test: Biodistribution in blood of immature female rat after 12 hour administration of 3 micro Ci (111 kBq) in the absence of 60 microg estradiol; format: ADME, organism-based; settings: in vivo; summary of the method: as §2

ID/g (Rattus norvegicus [1]) [%] | ID/g (Rattus norvegicus [2]) [%] | ID/g (Rattus norvegicus [3]) [%] | ID/g (Rattus norvegicus [4]) [%] | ID/g (Rattus norvegicus [5]) [%] | ID/g (Rattus norvegicus [6]) [%] | RBA [7] | ID/g (Rattus norvegicus [8]) [%] | uterus to blood ratio (Rattus norvegicus [9]) [%] | ID/g (Rattus norvegicus [10]) [%] | ID/g (Rattus norvegicus [11]) [%] | ID/g (Rattus norvegicus [12]) [%] | ID/g (Rattus norvegicus [13]) [%] | ID/g (Rattus norvegicus [14]) [%] | ID/g (Rattus norvegicus [15]) [%] | ID/g (Rattus norvegicus [16]) [%] | ID/g (Rattus norvegicus [17]) [%] | ID/g (Rattus norvegicus [18]) [%] | ID/g (Rattus norvegicus [19]) [%] | ID/g (Rattus norvegicus [20]) [%] | SMILES | other results
0.36 | 0.53 | 2.02 | 1.81 | 4.03 | 204 | 28.6 | 205 | 11.08 | 2.2 | 0.62 | 1.12 | 0.25 | 1.54 | 3.76 | 3.4 | 0.56 | 0.19 | 2.19 | 0.36 | C[C@@H]1Cc2cc(O)c(F)cc2[C@H]2CC[C@@]3(C)[C@@H](CC[C@@]3(O)/C=C\I)[C@H]12 | ID/g (Rattus norvegicus [21]): 0.42%; ID/g (Rattus norvegicus [22]): 0.32%; ID/g (Rattus norvegicus [23]): 0.69%; ID/g (Rattus norvegicus [24]): 0.29%; ID/g (Rattus norvegicus [25]): 0.32%; uterus to blood %ID/g ratio (unitless) (Rattus norvegicus [26]): 14.81%; uterus-to-nontarget tissue uptake ratio (Rattus norvegicus [27]): 5.13%; uterus-to-blood ratio of %ID/g (Rattus norvegicus [28]): 8.3%; ID/g (Rattus norvegicus [29]): 0.45%; ID/g (Rattus norvegicus [30]): 0.32%
0.57 | 0.46 | 2.97 | 2.2 | 4.24 | 65.69 | 55.9 | 71.61 | 9.01 | 1.67 | 0.87 | 0.59 | 0.1 | 1.59 | 3.75 | 1.82 | 0.89 | 0.06 | 2.91 | 0.08 | C[C@]12CC[C@@H]3c4ccc(O)c(F)c4CC[C@H]3[C@@H]1CC[C@@]2(O)/C=C/I | ID/g (Rattus norvegicus [21]): 0.75%; ID/g (Rattus norvegicus [22]): 0.31%; ID/g (Rattus norvegicus [23]): 0.59%; ID/g (Rattus norvegicus [24]): 0.58%; ID/g (Rattus norvegicus [25]): 0.96%; uterus to blood %ID/g ratio (unitless) (Rattus norvegicus [26]): 4.56%; uterus-to-nontarget tissue uptake ratio (Rattus norvegicus [27]): 6.39%; uterus-to-blood ratio of %ID/g (Rattus norvegicus [28]): 5.42%; ID/g (Rattus norvegicus [29]): 0.78%; ID/g (Rattus norvegicus [30]): 0.16%
0.62 | 0.87 | 3.34 | 3.56 | 3.23 | 243 | 13.5 | 224 | 12.41 | 1.57 | 1.58 | 0.83 | 0.13 | 1.82 | 4.41 | 3.9 | 0.95 | 0.07 | 3.5 | 0.15 | CO[C@H]1C[C@@]2(C)[C@@H](CC[C@@]2(O)/C=C/I)[C@@H]2CCc3cc(O)c(F)cc3[C@H]21 | ID/g (Rattus norvegicus [21]): 1.22%; ID/g (Rattus norvegicus [22]): 0.56%; ID/g (Rattus norvegicus [23]): 0.96%; ID/g (Rattus norvegicus [24]): 1.02%; ID/g (Rattus norvegicus [25]): 0.38%; uterus to blood %ID/g ratio (unitless) (Rattus norvegicus [26]): 8.28%; uterus-to-nontarget tissue uptake ratio (Rattus norvegicus [27]): 4.78%; uterus-to-blood ratio of %ID/g (Rattus norvegicus [28]): 9.82%; ID/g (Rattus norvegicus [29]): 0.45%; ID/g (Rattus norvegicus [30]): 0.11%
